Experimental findings from ChEMBL document CHEMBL4028876, “Discovery of a Novel Piperidine-Based Inhibitor of Cholesteryl Ester Transfer Protein (CETP) That Retains Activity in Hypertriglyceridemic Plasma” (J Med Chem, 2017) are described below.

In series [1] the target is T1, Cholesteryl ester transfer protein (Homo sapiens, UniProt P11597).
T1 sequence (P11597 whole entry): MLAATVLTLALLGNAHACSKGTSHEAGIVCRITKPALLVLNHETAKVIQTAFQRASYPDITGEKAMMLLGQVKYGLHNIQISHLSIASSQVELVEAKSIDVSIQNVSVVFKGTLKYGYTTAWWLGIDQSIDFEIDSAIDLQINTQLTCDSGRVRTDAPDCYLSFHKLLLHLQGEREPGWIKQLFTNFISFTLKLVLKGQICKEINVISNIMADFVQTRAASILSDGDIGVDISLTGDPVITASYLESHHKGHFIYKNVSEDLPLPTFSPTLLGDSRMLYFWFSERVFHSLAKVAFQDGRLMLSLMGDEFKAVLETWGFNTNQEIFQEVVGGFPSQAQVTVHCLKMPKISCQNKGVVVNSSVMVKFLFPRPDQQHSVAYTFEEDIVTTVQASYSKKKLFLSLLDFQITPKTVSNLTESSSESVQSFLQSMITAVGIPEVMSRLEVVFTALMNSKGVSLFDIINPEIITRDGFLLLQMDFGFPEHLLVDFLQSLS
Put plainly: Inhibition of CETP in human plasma measured every 30 mins for 120 mins by fluorescence method. The gist of the method:
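Pooled EDTA plasma from healthy male donors (final 50%) with compound in DMSO (final 1%). The reaction is started with fluorescent donor solution. Activity is the 30–90 min slope. IC50 is fitted to duplicate wells by a logistic equation.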

Series [2] deals with T2, Cholesteryl ester transfer protein (Homo sapiens) (UniProt P11597).
T2 sequence (whole entry): T1 sequence (P11597 whole entry)
Put plainly: Inhibition of CETP in human plasma at 100 uM measured every 30 mins for 120 mins by fluorescence method. Put shortly:
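Pooled EDTA plasma from healthy male donors (final 50%) with compound in DMSO (final 1%). The reaction is started with fluorescent donor solution. Ex/em 485/535 nm, read every 30 min for 120 min at 37 °C. Activity is the 30–90 min slope. Torcetrapib (1 or 10 µM) and DMSO define 100% and 0% inhibition. IC50 is fitted to duplicate wells by a logistic equation.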

The target in series [3] is T3, Cytochrome P450 3A4 (Homo sapiens, UniProt P08684). Put plainly: Inhibition of CYP3A4 (unknown origin) in the presence of midozolam. Format: ADME.
T3 sequence (P08684 whole entry): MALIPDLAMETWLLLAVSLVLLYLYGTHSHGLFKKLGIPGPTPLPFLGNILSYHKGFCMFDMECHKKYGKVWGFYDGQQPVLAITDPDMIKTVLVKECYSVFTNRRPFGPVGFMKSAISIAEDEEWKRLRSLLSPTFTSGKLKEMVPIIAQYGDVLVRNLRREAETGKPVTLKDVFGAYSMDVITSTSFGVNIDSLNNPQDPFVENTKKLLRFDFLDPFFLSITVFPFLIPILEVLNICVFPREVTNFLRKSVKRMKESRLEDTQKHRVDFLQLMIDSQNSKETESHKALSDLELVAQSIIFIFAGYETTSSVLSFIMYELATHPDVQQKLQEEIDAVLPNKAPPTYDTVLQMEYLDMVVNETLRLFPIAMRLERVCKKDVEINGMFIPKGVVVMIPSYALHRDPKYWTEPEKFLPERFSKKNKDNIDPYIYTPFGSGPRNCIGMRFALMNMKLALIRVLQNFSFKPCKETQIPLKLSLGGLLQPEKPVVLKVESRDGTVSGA
Series [4] in a line: Half life in Sprague-Dawley rat at 1 mg/kg, iv or 3 mg/kg, po by LC-ESI-MS/MS analysis. Type of series: ADME, organism-based. Conditions: in vivo. The gist of the method: (§1)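 Conscious 7-week-old male Sprague-Dawley rats on standard diet with free water. Dosing is 1 mg/kg iv bolus in N-methylpyrrolidin-2-one/PEG 200, or 3 mg/kg oral suspension in 0.5% aqueous methylcellulose. Blood is sampled at various time points after administration.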

Series [5] is described as follows: Oral bioavailability in Sprague-Dawley rat at 3 mg/kg by LC-ESI-MS/MS analysis. Type of series: ADME, organism-based. The note with it: in vivo. The gist of the method:
as §1

Series [6] can be described thus: AUC (infinity) in Sprague-Dawley rat at 1 mg/kg, iv or 3 mg/kg, po by LC-ESI-MS/MS analysis. Type of series: ADME, organism-based. Conditions: in vivo. Put shortly:
as §1

The target in series [7] is T3, Cytochrome P450 3A4. Put plainly: Inhibition of CYP3A4 (unknown origin) in the presence of testosterone. Type of series: ADME.
The next series has as its target Cytochrome P450 2C9 (Homo sapiens, UniProt P11712). Put plainly: Inhibition of CYP2C9 (unknown origin). Format: ADME.
Series [8] can be described thus: Clearance in Sprague-Dawley rat plasma at 1 mg/kg, iv or 3 mg/kg, po by LC-ESI-MS/MS analysis. Type of series: ADME, organism-based. Put shortly: as §1
The target of a further series is Cytochrome P450 2D6 (Homo sapiens, UniProt P10635). Put plainly: Inhibition of CYP2D6 (unknown origin). Type of series: ADME.
Sequence of Cytochrome P450 2D6 (P10635 whole entry): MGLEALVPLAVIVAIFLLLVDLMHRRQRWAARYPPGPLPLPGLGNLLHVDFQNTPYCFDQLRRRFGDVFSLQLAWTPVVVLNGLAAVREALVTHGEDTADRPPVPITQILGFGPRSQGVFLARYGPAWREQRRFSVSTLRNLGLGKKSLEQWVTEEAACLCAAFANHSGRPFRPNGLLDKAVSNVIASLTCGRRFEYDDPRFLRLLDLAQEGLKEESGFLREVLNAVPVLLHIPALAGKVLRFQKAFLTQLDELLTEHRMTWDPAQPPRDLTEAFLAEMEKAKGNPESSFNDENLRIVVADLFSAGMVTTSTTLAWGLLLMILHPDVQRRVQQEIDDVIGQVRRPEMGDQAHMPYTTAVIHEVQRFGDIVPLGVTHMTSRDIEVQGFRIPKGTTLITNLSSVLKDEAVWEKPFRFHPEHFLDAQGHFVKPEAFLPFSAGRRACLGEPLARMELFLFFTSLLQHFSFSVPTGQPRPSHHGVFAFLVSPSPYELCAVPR
Series [9] can be described thus: Volume of distribution in Sprague-Dawley rat at 1 mg/kg, iv or 3 mg/kg, po by LC-ESI-MS/MS analysis. The note with it: in vivo. Format: ADME, organism-based. The gist of the method:
as §1

Series [10] is described as follows: 1-Octanol-phosphate buffered saline partition coefficient, log D of compound at […] by tandem mass spectrometry method. Format: physicochemical.
For series [11], the system named is Rattus norvegicus. Nature of the series: Toxicity in cannulated Sprague-Dawley rat assessed as increase in plasma aldosterone levels at 5 mg/kg, iv by radioimmunoassay. Type of series: organism-based. The note with it: in vivo.
The test system of a further series is NCI-H295R. Put plainly: Toxicty in human NCI-H295R cells assessed as increase in aldosterone levels at 0.1 to 10000 nM after 24 hrs by scintillation proximity assay. Conditions: 10 µM. Format: toxicity, cell-based. (In general: In a scintillation proximity assay essentially only radioactivity close to the scintillant gives light.)
For series [12], the system named is Rattus norvegicus. Nature of the series: Toxicity in cannulated Sprague-Dawley rat assessed as increase in mean arterial pressure at 5 mg/kg, iv by blood pressure transducer based method. Type of series: organism-based. Conditions: in vivo.

Sequence of Cytochrome P450 2C9 (P11712 whole entry): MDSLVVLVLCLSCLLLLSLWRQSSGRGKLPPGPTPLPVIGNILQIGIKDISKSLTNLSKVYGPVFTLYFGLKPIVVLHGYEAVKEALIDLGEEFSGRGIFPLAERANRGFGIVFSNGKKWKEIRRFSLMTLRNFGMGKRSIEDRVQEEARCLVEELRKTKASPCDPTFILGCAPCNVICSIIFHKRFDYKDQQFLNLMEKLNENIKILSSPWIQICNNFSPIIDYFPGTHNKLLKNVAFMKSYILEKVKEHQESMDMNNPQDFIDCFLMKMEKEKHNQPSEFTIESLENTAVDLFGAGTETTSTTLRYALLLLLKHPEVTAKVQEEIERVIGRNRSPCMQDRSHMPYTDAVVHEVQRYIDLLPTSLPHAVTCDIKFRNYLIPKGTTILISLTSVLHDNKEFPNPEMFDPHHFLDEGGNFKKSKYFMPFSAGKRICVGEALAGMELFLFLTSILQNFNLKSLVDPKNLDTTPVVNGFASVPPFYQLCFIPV

Regarding `CC[C@@H]1C[C@H](N(Cc2cc(C(F)(F)F)cc(C(F)(F)F)c2)c2ncc(Br)cn2)C[C@H](Cc2ccccc2)N1C(=O)OC(C)C` (racemic), the IC50 in [1] was determined as 200 nM.

For `CC[C@@H]1C[C@H](N(Cc2cc(C(F)(F)F)cc(C(F)(F)F)c2)C(=O)OC)CCN1C(=O)OC(C)(C)C` (racemic), the inhibition in series [2] was 70%.

Compound `CC[C@@H]1C[C@H](N(Cc2cc(C(F)(F)F)cc(C(F)(F)F)c2)C(=O)OC)C[C@H](CC)N1C(=O)OC(C)(C)C` registered an IC50 in series [1] of 1300 nM.

As for `CCCC(=O)N1[C@H](CC)C[C@H](N(Cc2cc(C(F)(F)F)cc(C(F)(F)F)c2)c2ncc(Br)cn2)C[C@@H]1Cc1ccccc1` (racemic), the IC50 in [1] came to 510 nM.

Consider `CC[C@@H]1C[C@H](N(Cc2cc(C(F)(F)F)cc(C(F)(F)F)c2)c2ncc(N3CCOCC3)cn2)C[C@H](CC)N1C(=O)OC(C)C`, for which the IC50 was 2.2 µM at Cytochrome P450 3A4 [3]; 60 nM in [1]; above 50 µM on Cytochrome P450 3A4 [7]; 6.6 µM against Cytochrome P450 2C9; above 30 µM on Cytochrome P450 2D6. Besides, the half-life in series [4] is 276 min. Besides, in [5], the bioavailability was determined as 35%. The same compound displayed an AUC(0-inf) in series [6] of 2.75 µM·h. The clearance in series [8] was 10 mL/min/kg. For the same compound, the Vd in series [9] was 2.35 L/kg.

In [1], `CC[C@@H]1C[C@H](N(Cc2cc(C(F)(F)F)cc(C(F)(F)F)c2)c2ncc(Br)cn2)C[C@H](Cc2ccccc2)N1C(=O)OC(C)(C)C` had an IC50 of 77 nM.

`CCOC(=O)N1c2ccc(C(F)(F)F)cc2[C@@H](N(Cc2cc(C(F)(F)F)cc(C(F)(F)F)c2)C(=O)OC)C[C@H]1CC` [TORCETRAPIB] showed a logD in series [10] above 4. Moreover, the Activity entry in the series on Rattus norvegicus [11], in the series on NCI-H295R and in the series with Rattus norvegicus [12] was “Toxic” in each case.

Regarding `CC[C@@H]1C[C@H](N(Cc2cc(C(F)(F)F)cc(C(F)(F)F)c2)C(=O)OC)C[C@H](Cc2ccccc2)N1C(=O)OC(C)(C)C` (racemic), the IC50 in [1] came out at 771 nM.

With `Cc1cc(C)c2c(c1)[C@@H](N(Cc1cc(C(F)(F)F)cc(C(F)(F)F)c1)c1nnn(C)n1)CCCN2C[C@H]1CC[C@H](C(=O)O)CC1` [EVACETRAPIB], in [10], the logD was determined as 5.7. In [1], this compound had an IC50 of 110 nM.

In [1], `CC[C@@H]1C[C@H](N(Cc2cc(C(F)(F)F)cc(C(F)(F)F)c2)c2ncc(N3CCOCC3)cn2)C[C@H](Cc2ccccc2)N1C(=O)OC(C)(C)C` (racemic) had an IC50 of 164 nM.

For the compound `CC[C@@H]1C[C@H](N(Cc2cc(C(F)(F)F)cc(C(F)(F)F)c2)c2ncc(N3CCOCC3)cn2)C[C@H](Cc2ccccc2)N1C(=O)OC(C)(C)C`, the IC50 at Cytochrome P450 3A4 [3] is above 50 µM; in [1] it was 60 nM; on Cytochrome P450 3A4 [7], above 50 µM; against Cytochrome P450 2C9 it was above 50 µM; on Cytochrome P450 2D6, above 50 µM. The half-life in series [4] was 444 min. The compound also displayed a bioavailability in series [5] of 3%. The AUC(0-inf) in [6] worked out at 0.456 µM·h. The clearance in series [8] was 1.67 mL/min/kg. Further, the Vd in series [9] was determined as 0.7 L/kg.

Take `CCNC(=O)N1[C@H](CC)C[C@H](N(Cc2cc(C(F)(F)F)cc(C(F)(F)F)c2)c2ncc(Br)cn2)C[C@@H]1Cc1ccccc1` (racemic): in series [1], the IC50 was 4800 nM.

In turn, `CC[C@@H]1C[C@H](N(Cc2cc(OC)cc(C(F)(F)F)c2)c2ncc(Br)cn2)C[C@H](Cc2ccccc2)N1C(=O)OC(C)(C)C` (racemic) registered an IC50 in series [1] above 10000 nM.

In the case of `CC[C@@H]1C[C@H](N(Cc2cc(C(F)(F)F)cc(C(F)(F)F)c2)c2ncc(Br)cn2)C[C@H](Cc2ccccc2)N1C(=O)OC(C)(C)C` (racemic), in [1], the IC50 came out at 160 nM.

For the compound `CC[C@@H]1C[C@H](N(Cc2cc(Cl)cc(C(F)(F)F)c2)c2ncc(Br)cn2)C[C@H](Cc2ccccc2)N1C(=O)OC(C)(C)C` (racemic), the IC50 in series [1] is 240 nM.

Compound `CCC(CC)CC1(C(=O)Nc2ccccc2SC(=O)C(C)C)CCCCC1` [DALCETRAPIB] registered a logD in series [10] above 6. In series [1], this compound gave a half-inhibitory concentration (IC50) of 4100 nM.

As for `CC[C@@H]1C[C@H](N(Cc2cc(C(F)(F)F)cc(C(F)(F)F)c2)c2ncc(OC)cn2)C[C@H](Cc2ccccc2)N1C(=O)OC(C)(C)C` (racemic), in series [1], the 50% inhibitory concentration (IC50) amounted to 71 nM.

For the compound `CC[C@@H]1C[C@H](N(Cc2cc(C(F)(F)F)cc(C(F)(F)F)c2)c2ncc(N3CCOCC3)cn2)C[C@H](CC)N1C(=O)O[C@H]1CC[C@H](C(=O)O)CC1`, the IC50 is 25 µM at Cytochrome P450 3A4 [3]; 150 nM in [1]; above 50 µM on Cytochrome P450 3A4 [7]; above 50 µM at Cytochrome P450 2C9; above 50 µM against Cytochrome P450 2D6. Besides, in series [4], the half-life is 336 min. In series [5], this compound yielded a bioavailability of 58%. In addition, in series [6], the AUC(0-inf) was determined as 28.5 µM·h. The same compound showed a clearance in [8] of 1.5 mL/min/kg. The same compound came in with a Vd in series [9] of 0.67 L/kg.

In general, IC50 refers to the concentration that inhibits the measured activity by half. In general, inhibition refers to the drop in the measured response relative to a control, in per cent. Broadly, the half-life is the time needed for the level to fall by half in the phase considered. Read a low half-life as rapid decline. The term bioavailability denotes dose-corrected exposure relative to a reference, in per cent. A lower bioavailability goes with little systemic uptake. The term AUC(0-inf) denotes total exposure, with the tail of the curve extrapolated. Lower therefore signals low exposure. In general, logD refers to lipophilicity at a set pH, counting ionised and neutral species. Low values mean a more hydrophilic compound, high ones a more lipophilic compound.
